Measurements: ChEMBL document CHEMBL1153576, “Novel ureas and thioureas of 15-membered azalides with antibacterial activity against key respiratory pathogens” (Eur J Med Chem, 2009)
≈ marks a conversion by molar mass, not a printed value.

What was measured:
Format in all cases: functional
Staphylococcus aureus = test: Antibacterial activity against Staphylococcus aureus ATCC 29213 after 16 to 22 hrs by broth microdilution method
How it was run: (§1)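 Broth microdilution per the CLSI approved standard (sixth edition), using two-fold serial dilutions of compound in Mueller–Hinton broth. Stocks at 5 mg/ml in DMF. Inoculum came from a direct colony suspension adjusted by turbidity to about 5 × 10⁴ CFU/well final. Trays were incubated at 35 °C for 16–22 h. MIC is the lowest concentration completely inhibiting growth (99% inhibition).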

Streptococcus pneumoniae [1] = test: Antibacterial activity against erythromycin-susceptible Streptococcus pneumoniae after 16 to 22 hrs by broth microdilution method
How it was run: (§2)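 Streptococci tested by CLSI broth microdilution in Mueller–Hinton broth with 5% horse serum, using two-fold serial dilutions. Compounds were dissolved in DMF at 5 mg/ml (stock). Inoculum was a turbidity-adjusted direct colony suspension giving about 5 × 10⁴ CFU/well. Trays were held at 35 °C for 16–22 h. MIC is the lowest concentration completely inhibiting growth (99%).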

Streptococcus pneumoniae [2] = test: Antibacterial activity against efflux-mediated macrolide-resistant Streptococcus pneumoniae after 16 to 22 hrs by broth microdilution method
How it was run: (§3)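 Two-fold serial dilutions in microdilution trays, following the CLSI dilution standard for aerobic bacteria. Medium was Mueller–Hinton broth with 5% horse serum for streptococci. Stocks were made at 5 mg/ml in DMF. Inoculum came from a direct colony suspension adjusted by turbidity to about 5 × 10⁴ CFU/well final. Incubation was at 35 °C for 16–22 h. MIC is the lowest concentration completely inhibiting growth (99% inhibition).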

Streptococcus pneumoniae [3] = test: Antibacterial activity against constitutive macrolide-lincosamide-streptogramin-resistant Streptococcus pneumoniae after 16 to 22 hrs by broth microdilution method; how it was run: as §3
Streptococcus pyogenes [4] = test: Antibacterial activity against erythromycin-susceptible Streptococcus pyogenes after 16 to 22 hrs by broth microdilution method; how it was run: as §2
Streptococcus pyogenes [5] = test: Antibacterial activity against inducible macrolide-lincosamide-streptogramin-resistant Streptococcus pyogenes 16 to 22 hrs by broth microdilution method; how it was run: as §3
Streptococcus pyogenes [6] = test: Antibacterial activity against efflux-mediated macrolide-resistance Streptococcus pyogenes after 16 to 22 hrs by broth microdilution method; how it was run: as §3
Moraxella catarrhalis = test: Antibacterial activity against Moraxella catarrhalis ATCC 23246 after 16 to 22 hrs by broth dilution method; how it was run: as §1
Haemophilus influenzae = test: Antibacterial activity against Haemophilus influenzae ATCC 49247 after 16 to 22 hrs by broth dilution method
How it was run: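 Microdilution trays following the CLSI standard, with two-fold serial dilutions in supplemented broth suited to H. influenzae. DMF stocks at 5 mg/ml. Inoculum prepared from a turbidity-adjusted direct colony suspension to about 5 × 10⁴ CFU/well final. Incubated at 35 °C for 16–22 h. MIC is the lowest concentration giving complete (99%) growth inhibition.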

Enterococcus faecalis = test: Antibacterial activity against Enterococcus faecalis ATCC 29212 after 16 to 22 hrs by broth dilution method; how it was run: as §1
Escherichia coli = test: Antibacterial activity against Escherichia coli ATCC 25922 after 16 to 22 hrs by broth dilution method; how it was run: as §1

SMILES: CC[C@H]1OC(=O)[C@H](C)[C@@H](O[C@H]2C[C@@](C)(OC)[C@@H](O)[C@H](C)O2)[C@H](C)[C@@H](O[C@@H]2O[C@H](C)C[C@H](N(C)C)[C@H]2O)[C@](C)(O)C[C@@H](C)CN(CCCNC(=S)Nc2cccc3ccccc23)[C@H](C)[C@@H](O)[C@]1(C)O
- MIC (Staphylococcus aureus): 1 µg/mL (≈ 1.02 µM)
- MIC (Streptococcus pneumoniae [1]): ≤ 0.125 µg/mL
- MIC (Streptococcus pneumoniae [2]): 4 µg/mL (≈ 4.09 µM)
- MIC (Streptococcus pneumoniae [3]): > 64 µg/mL
- MIC (Streptococcus pyogenes [4]): ≤ 0.125 µg/mL
- MIC (Streptococcus pyogenes [5]): 4 µg/mL (≈ 4.09 µM)
- MIC (Streptococcus pyogenes [6]): 4 µg/mL (≈ 4.09 µM)
- MIC (Moraxella catarrhalis): 1 µg/mL (≈ 1.02 µM)
- MIC (Haemophilus influenzae): 2 µg/mL (≈ 2.05 µM)
- MIC (Enterococcus faecalis): 8 µg/mL (≈ 8.19 µM)
- MIC (Escherichia coli): 8 µg/mL (≈ 8.19 µM)

SMILES: CC[C@H]1OC(=O)[C@H](C)[C@@H](O[C@H]2C[C@@](C)(OC)[C@@H](O)[C@H](C)O2)[C@H](C)[C@@H](O[C@@H]2O[C@H](C)C[C@H](N(C)C)[C@H]2O)[C@](C)(O)C[C@@H](C)CN(CCCNC(=O)Nc2ccc3ccccc3c2)[C@H](C)[C@@H](O)[C@]1(C)O
- MIC (Staphylococcus aureus): 1 µg/mL (≈ 1.04 µM)
- MIC (Streptococcus pneumoniae [1]): ≤ 0.125 µg/mL
- MIC (Streptococcus pneumoniae [2]): 4 µg/mL (≈ 4.16 µM)
- MIC (Streptococcus pneumoniae [3]): 16 µg/mL (≈ 16.6 µM)
- MIC (Streptococcus pyogenes [4]): ≤ 0.125 µg/mL
- MIC (Streptococcus pyogenes [5]): 2 µg/mL (≈ 2.08 µM)
- MIC (Streptococcus pyogenes [6]): 4 µg/mL (≈ 4.16 µM)
- MIC (Moraxella catarrhalis): 0.25 µg/mL (≈ 0.26 µM)
- MIC (Haemophilus influenzae): 2 µg/mL (≈ 2.08 µM)
- MIC (Enterococcus faecalis): 8 µg/mL (≈ 8.32 µM)
- MIC (Escherichia coli): 16 µg/mL (≈ 16.6 µM)

SMILES: CC[C@H]1OC(=O)[C@H](C)[C@@H](O[C@H]2C[C@@](C)(OC)[C@@H](O)[C@H](C)O2)[C@H](C)[C@@H](O[C@@H]2O[C@H](C)C[C@H](N(C)C)[C@H]2O)[C@](C)(O)C[C@@H](C)CN(CCCNC(=O)NC(C)C)[C@H](C)[C@@H](O)[C@]1(C)O
- MIC (Staphylococcus aureus): 2 µg/mL (≈ 2.28 µM)
- MIC (Streptococcus pneumoniae [1]): ≤ 0.125 µg/mL
- MIC (Streptococcus pneumoniae [2]): 32 µg/mL (≈ 36.5 µM)
- MIC (Streptococcus pneumoniae [3]): > 64 µg/mL
- MIC (Streptococcus pyogenes [4]): ≤ 0.125 µg/mL
- MIC (Streptococcus pyogenes [5]): 8 µg/mL (≈ 9.12 µM)
- MIC (Streptococcus pyogenes [6]): 32 µg/mL (≈ 36.5 µM)
- MIC (Moraxella catarrhalis): 1 µg/mL (≈ 1.14 µM)
- MIC (Haemophilus influenzae): 16 µg/mL (≈ 18.2 µM)
- MIC (Enterococcus faecalis): 32 µg/mL (≈ 36.5 µM)
- MIC (Escherichia coli): 16 µg/mL (≈ 18.2 µM)

SMILES: CC[C@H]1OC(=O)[C@H](C)[C@@H](O[C@H]2C[C@@](C)(OC)[C@@H](O)[C@H](C)O2)[C@H](C)[C@@H](O[C@@H]2O[C@H](C)C[C@H](N(C)C)[C@H]2O)[C@](C)(O)C[C@@H](C)CN(CCCN(CCC#N)C(=O)NCCc2ccccc2)[C@H](C)[C@@H](O)[C@]1(C)O
- MIC (Staphylococcus aureus): 4 µg/mL (≈ 4.03 µM)
- MIC (Streptococcus pneumoniae [1]): ≤ 0.125 µg/mL
- MIC (Streptococcus pneumoniae [2]): 64 µg/mL (≈ 64.5 µM)
- MIC (Streptococcus pneumoniae [3]): > 64 µg/mL
- MIC (Streptococcus pyogenes [4]): ≤ 0.125 µg/mL
- MIC (Streptococcus pyogenes [5]): 32 µg/mL (≈ 32.2 µM)
- MIC (Streptococcus pyogenes [6]): 64 µg/mL (≈ 64.5 µM)
- MIC (Moraxella catarrhalis): 16 µg/mL (≈ 16.1 µM)
- MIC (Haemophilus influenzae): 32 µg/mL (≈ 32.2 µM)
- MIC (Enterococcus faecalis): 64 µg/mL (≈ 64.5 µM)
- MIC (Escherichia coli): > 64 µg/mL

SMILES: CC[C@H]1OC(=O)[C@H](C)[C@@H](O[C@H]2C[C@@](C)(OC)[C@@H](O)[C@H](C)O2)[C@H](C)[C@@H](O[C@@H]2O[C@H](C)C[C@H](N(C)C)[C@H]2O)[C@](C)(O)C[C@@H](C)CN(CCCNC(=O)NCCc2ccccc2)[C@H](C)[C@@H](O)[C@]1(C)O
- MIC (Staphylococcus aureus): 1 µg/mL (≈ 1.06 µM)
- MIC (Streptococcus pneumoniae [1]): ≤ 0.125 µg/mL
- MIC (Streptococcus pneumoniae [2]): 32 µg/mL (≈ 34.1 µM)
- MIC (Streptococcus pneumoniae [3]): > 64 µg/mL
- MIC (Streptococcus pyogenes [4]): ≤ 0.125 µg/mL
- MIC (Streptococcus pyogenes [5]): 8 µg/mL (≈ 8.52 µM)
- MIC (Streptococcus pyogenes [6]): 32 µg/mL (≈ 34.1 µM)
- MIC (Moraxella catarrhalis): 2 µg/mL (≈ 2.13 µM)
- MIC (Haemophilus influenzae): 16 µg/mL (≈ 17 µM)
- MIC (Enterococcus faecalis): 16 µg/mL (≈ 17 µM)
- MIC (Escherichia coli): 16 µg/mL (≈ 17 µM)

SMILES: CC[C@H]1OC(=O)[C@H](C)[C@@H](O[C@H]2C[C@@](C)(OC)[C@@H](O)[C@H](C)O2)[C@H](C)[C@@H](O[C@@H]2O[C@H](C)C[C@H](N(C)C)[C@H]2O)[C@](C)(O)C[C@@H](C)CN(CCCN(CCC#N)C(=O)NCc2ccccc2)[C@H](C)[C@@H](O)[C@]1(C)O
- MIC (Staphylococcus aureus): 2 µg/mL (≈ 2.04 µM)
- MIC (Streptococcus pneumoniae [1]): ≤ 0.125 µg/mL
- MIC (Streptococcus pneumoniae [2]): 16 µg/mL (≈ 16.4 µM)
- MIC (Streptococcus pneumoniae [3]): 64 µg/mL (≈ 65.4 µM)
- MIC (Streptococcus pyogenes [4]): ≤ 0.125 µg/mL
- MIC (Streptococcus pyogenes [5]): 16 µg/mL (≈ 16.4 µM)
- MIC (Streptococcus pyogenes [6]): 8 µg/mL (≈ 8.18 µM)
- MIC (Moraxella catarrhalis): 0.5 µg/mL (≈ 0.511 µM)
- MIC (Haemophilus influenzae): 4 µg/mL (≈ 4.09 µM)
- MIC (Enterococcus faecalis): 32 µg/mL (≈ 32.7 µM)
- MIC (Escherichia coli): 8 µg/mL (≈ 8.18 µM)

SMILES: CC[C@H]1OC(=O)[C@H](C)[C@@H](O[C@H]2C[C@@](C)(OC)[C@@H](O)[C@H](C)O2)[C@H](C)[C@@H](O[C@@H]2O[C@H](C)C[C@H](N(C)C)[C@H]2O)[C@](C)(O)C[C@@H](C)CN(CCCNC(=S)NCCCc2ccccc2)[C@H](C)[C@@H](O)[C@]1(C)O
- MIC (Staphylococcus aureus): 0.5 µg/mL (≈ 0.516 µM)
- MIC (Streptococcus pneumoniae [1]): ≤ 0.125 µg/mL
- MIC (Streptococcus pneumoniae [2]): 8 µg/mL (≈ 8.25 µM)
- MIC (Streptococcus pneumoniae [3]): > 64 µg/mL
- MIC (Streptococcus pyogenes [4]): ≤ 0.125 µg/mL
- MIC (Streptococcus pyogenes [5]): 4 µg/mL (≈ 4.13 µM)
- MIC (Streptococcus pyogenes [6]): 4 µg/mL (≈ 4.13 µM)
- MIC (Moraxella catarrhalis): 1 µg/mL (≈ 1.03 µM)
- MIC (Haemophilus influenzae): 2 µg/mL (≈ 2.06 µM)
- MIC (Enterococcus faecalis): 16 µg/mL (≈ 16.5 µM)
- MIC (Escherichia coli): 16 µg/mL (≈ 16.5 µM)

SMILES: CC[C@H]1OC(=O)[C@H](C)[C@@H](O[C@H]2C[C@@](C)(OC)[C@@H](O)[C@H](C)O2)[C@H](C)[C@@H](O[C@@H]2O[C@H](C)C[C@H](N(C)C)[C@H]2O)[C@](C)(O)C[C@@H](C)CN(CCCNC(=O)NC(C)c2cccc3ccccc23)[C@H](C)[C@@H](O)[C@]1(C)O (stereo partly drawn)
- MIC (Staphylococcus aureus): 1 µg/mL (≈ 1.01 µM)
- MIC (Streptococcus pneumoniae [1]): ≤ 0.125 µg/mL
- MIC (Streptococcus pneumoniae [2]): 16 µg/mL (≈ 16.2 µM)
- MIC (Streptococcus pneumoniae [3]): 16 µg/mL (≈ 16.2 µM)
- MIC (Streptococcus pyogenes [4]): ≤ 0.125 µg/mL
- MIC (Streptococcus pyogenes [5]): 2 µg/mL (≈ 2.02 µM)
- MIC (Streptococcus pyogenes [6]): 8 µg/mL (≈ 8.09 µM)
- MIC (Moraxella catarrhalis): 0.25 µg/mL (≈ 0.253 µM)
- MIC (Haemophilus influenzae): 2 µg/mL (≈ 2.02 µM)
- MIC (Enterococcus faecalis): 8 µg/mL (≈ 8.09 µM)
- MIC (Escherichia coli): 32 µg/mL (≈ 32.3 µM)
